Results taken from ChEMBL document CHEMBL5058577, “EUbOPEN Chemogenomics Library 2 (Multiplex)” (2022).

Tested on: U2OS
Assay: Multiplex assay against U2OS
Type: toxicity, cell-based
Settings: human
Outline: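 Live cells carried four stains from seeding: Hoechst33342, BioTracker Green Microtubule Cytoskeleton Dye, MitoTracker Red and Annexin V Alexa Fluor 680. They were imaged on a CQ1 microscope at 37°C and 5% CO2 after compound addition. Using CellPathfinder machine-learning gating, cells were split into Hoechst high-intensity objects or normal cells, normal cells into healthy, pyknosed or fragmented nuclei, and pyknosed cells into mitotic or apoptotic; tubulin, mitochondrial-mass and membrane-permeability phenotypes are per cents of healthy-nucleus cells.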

[1] = 12 h, 1 µM, compound concentration 1 uM, replicate 1
[2] = 12 h, 1 µM, compound concentration 1 uM, replicate 2
[3] = 12 h, 10 µM, compound concentration 10 uM, replicate 1
[4] = 12 h, 10 µM, compound concentration 10 uM, replicate 2
[5] = 24 h, 1 µM, compound concentration 1 uM, replicate 1
[6] = 24 h, 1 µM, compound concentration 1 uM, replicate 2
[7] = 24 h, 10 µM, compound concentration 10 uM, replicate 1
[8] = 24 h, 10 µM, compound concentration 10 uM, replicate 2
[9] = 48 h, 1 µM, compound concentration 1 uM, replicate 1
[10] = 48 h, 1 µM, compound concentration 1 uM, replicate 2
[11] = 48 h, 10 µM, compound concentration 10 uM, replicate 1
[12] = 48 h, 10 µM, compound concentration 10 uM, replicate 2

## O=C1COc2nccc(-c3ccccc3F)c2CN1Cc1cc(C(F)(F)F)cc(C(F)(F)F)c1
[1]
  Population Apoptotic (%): 52%
  Population Fragmented Nuclei (%): 19%
  Population Healthy Nuclei (%): 72%
  Population Hoechst High Intensity Objects (%): 4%
  Population Membrane Permeable-Phenotype (%): 6%
  Population Mitochondria Different-Phenotype (%): 2%
  Population Mitotic Cells (%): 47%
  Population Normal (%): 95%
  Population Pyknosed Nuclei (%): 8%
  Population Tubulin-Different-Phenotype (%): 4%
  Total Cell Count: 252
[2]
  Population Apoptotic (%): 77%
  Population Fragmented Nuclei (%): 23%
  Population Healthy Nuclei (%): 67%
  Population Hoechst High Intensity Objects (%): 2%
  Population Membrane Permeable-Phenotype (%): 15%
  Population Mitochondria Different-Phenotype (%): 9%
  Population Mitotic Cells (%): 22%
  Population Normal (%): 97%
  Population Tubulin-Different-Phenotype (%): 11%
  Total Cell Count: 108
[3]
  Population Apoptotic (%): 70%
  Population Fragmented Nuclei (%): 36%
  Population Healthy Nuclei (%): 47%
  Population Hoechst High Intensity Objects (%): 3%
  Population Membrane Permeable-Phenotype (%): 25%
  Population Mitochondria Different-Phenotype (%): 27%
  Population Mitotic Cells (%): 29%
  Population Normal (%): 96%
  Population Pyknosed Nuclei (%): 16%
  Population Tubulin-Different-Phenotype (%): 25%
  Total Cell Count: 200
[4]
  Population Apoptotic (%): 100%
  Population Fragmented Nuclei (%): 16%
  Population Healthy Nuclei (%): 76%
  Population Hoechst High Intensity Objects (%): 5%
  Population Membrane Permeable-Phenotype (%): 17%
  Population Mitochondria Different-Phenotype (%): 23%
  Population Mitotic Cells (%): 0%
  Population Normal (%): 94%
  Population Pyknosed Nuclei (%): 7%
  Population Tubulin-Different-Phenotype (%): 13%
  Total Cell Count: 112
[5]
  Population Apoptotic (%): 86%
  Population Fragmented Nuclei (%): 17%
  Population Healthy Nuclei (%): 74%
  Population Hoechst High Intensity Objects (%): 3%
  Population Membrane Permeable-Phenotype (%): 8%
  Population Mitochondria Different-Phenotype (%): 3%
  Population Mitotic Cells (%): 13%
  Population Normal (%): 96%
  Population Pyknosed Nuclei (%): 8%
  Population Tubulin-Different-Phenotype (%): 3%
  Total Cell Count: 291
[6]
  Population Apoptotic (%): 83%
  Population Fragmented Nuclei (%): 18%
  Population Healthy Nuclei (%): 76%
  Population Hoechst High Intensity Objects (%): 4%
  Population Membrane Permeable-Phenotype (%): 12%
  Population Mitochondria Different-Phenotype (%): 7%
  Population Mitotic Cells (%): 16%
  Population Normal (%): 95%
  Population Pyknosed Nuclei (%): 5%
  Population Tubulin-Different-Phenotype (%): 5%
  Total Cell Count: 121
[7]
  Population Apoptotic (%): 58%
  Population Fragmented Nuclei (%): 36%
  Population Healthy Nuclei (%): 43%
  Population Hoechst High Intensity Objects (%): 5%
  Population Membrane Permeable-Phenotype (%): 21%
  Population Mitochondria Different-Phenotype (%): 22%
  Population Mitotic Cells (%): 41%
  Population Normal (%): 94%
  Population Pyknosed Nuclei (%): 19%
  Population Tubulin-Different-Phenotype (%): 17%
  Total Cell Count: 210
[8]
  Population Apoptotic (%): 100%
  Population Fragmented Nuclei (%): 21%
  Population Healthy Nuclei (%): 70%
  Population Membrane Permeable-Phenotype (%): 13%
  Population Mitochondria Different-Phenotype (%): 19%
  Population Mitotic Cells (%): 0%
  Population Pyknosed Nuclei (%): 8%
  Population Tubulin-Different-Phenotype (%): 7%
  Total Cell Count: 126
[9]
  Population Apoptotic (%): 84%
  Population Fragmented Nuclei (%): 16%
  Population Healthy Nuclei (%): 74%
  Population Hoechst High Intensity Objects (%): 3%
  Population Membrane Permeable-Phenotype (%): 5%
  Population Mitochondria Different-Phenotype (%): 3%
  Population Mitotic Cells (%): 15%
  Population Normal (%): 96%
  Population Pyknosed Nuclei (%): 9%
  Population Tubulin-Different-Phenotype (%): 3%
  Total Cell Count: 425
[10]
  Population Apoptotic (%): 76%
  Population Fragmented Nuclei (%): 19%
  Population Healthy Nuclei (%): 69%
  Population Membrane Permeable-Phenotype (%): 8%
  Population Mitochondria Different-Phenotype (%): 5%
  Population Mitotic Cells (%): 23%
  Population Pyknosed Nuclei (%): 10%
  Total Cell Count: 166
[11]
  Population Apoptotic (%): 61%
  Population Fragmented Nuclei (%): 35%
  Population Healthy Nuclei (%): 46%
  Population Hoechst High Intensity Objects (%): 4%
  Population Membrane Permeable-Phenotype (%): 20%
  Population Mitochondria Different-Phenotype (%): 17%
  Population Mitotic Cells (%): 38%
  Population Normal (%): 95%
  Population Pyknosed Nuclei (%): 17%
  Population Tubulin-Different-Phenotype (%): 11%
  Total Cell Count: 236
[12]
  Population Apoptotic (%): 85%
  Population Fragmented Nuclei (%): 25%
  Population Healthy Nuclei (%): 60%
  Population Membrane Permeable-Phenotype (%): 12%
  Population Mitochondria Different-Phenotype (%): 12%
  Population Mitotic Cells (%): 14%
  Population Pyknosed Nuclei (%): 14%
  Population Tubulin-Different-Phenotype (%): 3%
  Total Cell Count: 151

## COc1cc(C(=O)N(CCCc2ccccc2)Cc2ccc(CC(=O)O)cc2)cc(OC)c1C
[1]
  Population Apoptotic (%): 95%
  Population Fragmented Nuclei (%): 29%
  Population Healthy Nuclei (%): 60%
  Population Hoechst High Intensity Objects (%): 4%
  Population Membrane Permeable-Phenotype (%): 7%
  Population Mitochondria Different-Phenotype (%): 4%
  Population Mitotic Cells (%): 4%
  Population Normal (%): 95%
  Population Pyknosed Nuclei (%): 10%
  Population Tubulin-Different-Phenotype (%): 4%
  Total Cell Count: 228
[2]
  Population Apoptotic (%): 70%
  Population Fragmented Nuclei (%): 23%
  Population Healthy Nuclei (%): 65%
  Population Membrane Permeable-Phenotype (%): 8%
  Population Mitochondria Different-Phenotype (%): 1%
  Population Mitotic Cells (%): 30%
  Population Pyknosed Nuclei (%): 11%
  Population Tubulin-Different-Phenotype (%): 1%
  Total Cell Count: 93
[3]
  Population Apoptotic (%): 82%
  Population Fragmented Nuclei (%): 22%
  Population Healthy Nuclei (%): 71%
  Population Hoechst High Intensity Objects (%): 0%
  Population Membrane Permeable-Phenotype (%): 5%
  Population Mitochondria Different-Phenotype (%): 0%
  Population Mitotic Cells (%): 17%
  Population Normal (%): 99%
  Population Pyknosed Nuclei (%): 6%
  Population Tubulin-Different-Phenotype (%): 2%
  Total Cell Count: 262
[4]
  Population Apoptotic (%): 100%
  Population Fragmented Nuclei (%): 15%
  Population Healthy Nuclei (%): 79%
  Population Hoechst High Intensity Objects (%): 1%
  Population Membrane Permeable-Phenotype (%): 2%
  Population Mitochondria Different-Phenotype (%): 3%
  Population Mitotic Cells (%): 0%
  Population Normal (%): 98%
  Population Pyknosed Nuclei (%): 4%
  Population Tubulin-Different-Phenotype (%): 4%
  Total Cell Count: 171
[5]
  Population Apoptotic (%): 84%
  Population Fragmented Nuclei (%): 29%
  Population Healthy Nuclei (%): 61%
  Population Hoechst High Intensity Objects (%): 2%
  Population Membrane Permeable-Phenotype (%): 7%
  Population Mitochondria Different-Phenotype (%): 6%
  Population Mitotic Cells (%): 15%
  Population Normal (%): 97%
  Population Pyknosed Nuclei (%): 9%
  Population Tubulin-Different-Phenotype (%): 4%
  Total Cell Count: 288
[6]
  Population Apoptotic (%): 73%
  Population Fragmented Nuclei (%): 22%
  Population Healthy Nuclei (%): 64%
  Population Hoechst High Intensity Objects (%): 4%
  Population Membrane Permeable-Phenotype (%): 2%
  Population Mitochondria Different-Phenotype (%): 2%
  Population Mitotic Cells (%): 26%
  Population Normal (%): 95%
  Population Pyknosed Nuclei (%): 13%
  Population Tubulin-Different-Phenotype (%): 0%
  Total Cell Count: 120
[7]
  Population Apoptotic (%): 94%
  Population Fragmented Nuclei (%): 18%
  Population Healthy Nuclei (%): 76%
  Population Hoechst High Intensity Objects (%): 0%
  Population Membrane Permeable-Phenotype (%): 7%
  Population Mitochondria Different-Phenotype (%): 2%
  Population Mitotic Cells (%): 5%
  Population Normal (%): 99%
  Population Pyknosed Nuclei (%): 5%
  Population Tubulin-Different-Phenotype (%): 3%
  Total Cell Count: 318
[8]
  Population Apoptotic (%): 84%
  Population Fragmented Nuclei (%): 12%
  Population Healthy Nuclei (%): 80%
  Population Hoechst High Intensity Objects (%): 2%
  Population Mitochondria Different-Phenotype (%): 5%
  Population Mitotic Cells (%): 15%
  Population Normal (%): 97%
  Population Pyknosed Nuclei (%): 6%
  Population Tubulin-Different-Phenotype (%): 5%
  Total Cell Count: 192
[9]
  Population Apoptotic (%): 86%
  Population Fragmented Nuclei (%): 23%
  Population Healthy Nuclei (%): 69%
  Population Hoechst High Intensity Objects (%): 3%
  Population Membrane Permeable-Phenotype (%): 5%
  Population Mitochondria Different-Phenotype (%): 2%
  Population Mitotic Cells (%): 13%
  Population Normal (%): 96%
  Population Pyknosed Nuclei (%): 7%
  Population Tubulin-Different-Phenotype (%): 4%
  Total Cell Count: 408
[10]
  Population Apoptotic (%): 78%
  Population Fragmented Nuclei (%): 22%
  Population Healthy Nuclei (%): 64%
  Population Hoechst High Intensity Objects (%): 6%
  Population Membrane Permeable-Phenotype (%): 7%
  Population Mitochondria Different-Phenotype (%): 5%
  Population Mitotic Cells (%): 21%
  Population Normal (%): 93%
  Population Pyknosed Nuclei (%): 12%
  Population Tubulin-Different-Phenotype (%): 6%
  Total Cell Count: 159
[11]
  Population Apoptotic (%): 93%
  Population Fragmented Nuclei (%): 18%
  Population Healthy Nuclei (%): 75%
  Population Hoechst High Intensity Objects (%): 1%
  Population Membrane Permeable-Phenotype (%): 4%
  Population Mitochondria Different-Phenotype (%): 2%
  Population Mitotic Cells (%): 6%
  Population Normal (%): 98%
  Population Pyknosed Nuclei (%): 6%
  Population Tubulin-Different-Phenotype (%): 2%
  Total Cell Count: 504
[12]
  Population Apoptotic (%): 94%
  Population Fragmented Nuclei (%): 15%
  Population Healthy Nuclei (%): 71%
  Population Hoechst High Intensity Objects (%): 3%
  Population Membrane Permeable-Phenotype (%): 8%
  Population Mitochondria Different-Phenotype (%): 1%
  Population Mitotic Cells (%): 5%
  Population Normal (%): 96%
  Population Pyknosed Nuclei (%): 13%
  Population Tubulin-Different-Phenotype (%): 4%
  Total Cell Count: 280
